Laboratory results: ChEMBL document CHEMBL2331405, “Benzanilide-Biphenyl Replacement: A Bioisosteric Approach to Quinoline Carboxamide-Type ABCG2 Modulators” (ACS Med Chem Lett, 2013)

How the values were obtained:
[1] = Half life in NMRI nu/nu mouse plasma at 3 mM by RP-HPLC analysis; format: ADME, cell-free
Plasma = test: Stability in NMRI nu/nu mouse plasma at 3 mM measured within 30 mins by RP-HPLC analysis; format: ADME, cell-free; settings: 0.5 h, 3000 µM
[2] = molecular target: T1, Broad substrate specificity ATP-binding cassette transporter ABCG2 (Homo sapiens, UniProt Q9UNQ0); test: Inhibition of ABCG2 in human MCF7/Topo cells after 2 hrs by Hoechst 33342 microplate assay; format: cell-based; settings: for inhibition (INH): human, mcf7/topo, 2 h
T1 sequence (Q9UNQ0 whole entry): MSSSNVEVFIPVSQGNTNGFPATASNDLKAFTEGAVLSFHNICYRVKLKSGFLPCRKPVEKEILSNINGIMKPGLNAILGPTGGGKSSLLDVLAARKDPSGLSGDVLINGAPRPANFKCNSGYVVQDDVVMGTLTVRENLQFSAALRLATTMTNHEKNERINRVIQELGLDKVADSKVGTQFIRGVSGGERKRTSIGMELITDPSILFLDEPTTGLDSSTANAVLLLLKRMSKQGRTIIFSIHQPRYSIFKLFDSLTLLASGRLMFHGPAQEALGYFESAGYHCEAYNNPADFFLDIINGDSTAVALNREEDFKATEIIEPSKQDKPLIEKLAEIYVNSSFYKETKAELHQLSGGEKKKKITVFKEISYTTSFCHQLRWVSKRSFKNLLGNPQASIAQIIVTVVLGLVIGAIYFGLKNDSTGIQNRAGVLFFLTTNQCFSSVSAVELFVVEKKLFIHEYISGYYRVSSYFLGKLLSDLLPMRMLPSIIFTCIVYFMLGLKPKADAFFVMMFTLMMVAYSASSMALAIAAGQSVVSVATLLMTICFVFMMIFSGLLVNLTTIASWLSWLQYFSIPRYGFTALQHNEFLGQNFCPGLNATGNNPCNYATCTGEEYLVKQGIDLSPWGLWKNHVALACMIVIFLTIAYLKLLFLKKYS

ABCB1 = ABCB1 (Homo sapiens, UniProt P08183); test: Inhibition of ABCB1 in human KBV1 cells after 10 mins by Calcein-AM microplate assay relative to 1 uM tariquidar; format: cell-based; settings: probe calcein-AM
Outline: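 Microplate calcein-AM assay in ABCB1-overexpressing Kb-V1 cells. Maximal inhibition is expressed as a percentage of the maximal response to tariquidar at 1 μM. Means ± SEM come from two to three independent experiments, each run in triplicate.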

ABCG2 [3] = molecular target: T2, ABCG2 (Homo sapiens, UniProt Q9UNQ0); test: Inhibition of ABCG2 in human MCF7/Topo cells at 70 to 100 uM after 2 hrs by Hoechst 33342 microplate assay relative to 10 uM fumitremorgin; format: cell-based; settings: probe Hoechst 33342, read-out: Imax
T2 sequence (Q9UNQ0 whole entry): T1 sequence (Q9UNQ0 whole entry)

[4] = molecular target: T3, ATP-dependent translocase ABCB1 (Homo sapiens, UniProt P08183); test: Inhibition of ABCB1 in human KBV1 cells after 10 mins by Calcein-AM microplate assay; format: cell-based
[5] = molecular target: T3, ATP-dependent translocase ABCB1; test: Inhibition of ABCB1 in human KBV1 cells up to 100 uM after 10 mins by Calcein-AM microplate assay; format: cell-based; settings: kbv1, 10 min
Outline: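 Microplate calcein-AM efflux assay in ABCB1-overexpressing Kb-V1 cells. Values are means ± SEM from two to three independent experiments, each run in triplicate.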

ABCG2 [6] = molecular target: T2, ABCG2; test: Ratio of compound IC50 to elacridar IC50 for ABCG2 in human MCF7/Topo cells after 2 hrs by Hoechst 33342 microplate assay; format: cell-based; settings: probe Hoechst 33342, read-out: Ratio IC50

T3 sequence (P08183 whole entry): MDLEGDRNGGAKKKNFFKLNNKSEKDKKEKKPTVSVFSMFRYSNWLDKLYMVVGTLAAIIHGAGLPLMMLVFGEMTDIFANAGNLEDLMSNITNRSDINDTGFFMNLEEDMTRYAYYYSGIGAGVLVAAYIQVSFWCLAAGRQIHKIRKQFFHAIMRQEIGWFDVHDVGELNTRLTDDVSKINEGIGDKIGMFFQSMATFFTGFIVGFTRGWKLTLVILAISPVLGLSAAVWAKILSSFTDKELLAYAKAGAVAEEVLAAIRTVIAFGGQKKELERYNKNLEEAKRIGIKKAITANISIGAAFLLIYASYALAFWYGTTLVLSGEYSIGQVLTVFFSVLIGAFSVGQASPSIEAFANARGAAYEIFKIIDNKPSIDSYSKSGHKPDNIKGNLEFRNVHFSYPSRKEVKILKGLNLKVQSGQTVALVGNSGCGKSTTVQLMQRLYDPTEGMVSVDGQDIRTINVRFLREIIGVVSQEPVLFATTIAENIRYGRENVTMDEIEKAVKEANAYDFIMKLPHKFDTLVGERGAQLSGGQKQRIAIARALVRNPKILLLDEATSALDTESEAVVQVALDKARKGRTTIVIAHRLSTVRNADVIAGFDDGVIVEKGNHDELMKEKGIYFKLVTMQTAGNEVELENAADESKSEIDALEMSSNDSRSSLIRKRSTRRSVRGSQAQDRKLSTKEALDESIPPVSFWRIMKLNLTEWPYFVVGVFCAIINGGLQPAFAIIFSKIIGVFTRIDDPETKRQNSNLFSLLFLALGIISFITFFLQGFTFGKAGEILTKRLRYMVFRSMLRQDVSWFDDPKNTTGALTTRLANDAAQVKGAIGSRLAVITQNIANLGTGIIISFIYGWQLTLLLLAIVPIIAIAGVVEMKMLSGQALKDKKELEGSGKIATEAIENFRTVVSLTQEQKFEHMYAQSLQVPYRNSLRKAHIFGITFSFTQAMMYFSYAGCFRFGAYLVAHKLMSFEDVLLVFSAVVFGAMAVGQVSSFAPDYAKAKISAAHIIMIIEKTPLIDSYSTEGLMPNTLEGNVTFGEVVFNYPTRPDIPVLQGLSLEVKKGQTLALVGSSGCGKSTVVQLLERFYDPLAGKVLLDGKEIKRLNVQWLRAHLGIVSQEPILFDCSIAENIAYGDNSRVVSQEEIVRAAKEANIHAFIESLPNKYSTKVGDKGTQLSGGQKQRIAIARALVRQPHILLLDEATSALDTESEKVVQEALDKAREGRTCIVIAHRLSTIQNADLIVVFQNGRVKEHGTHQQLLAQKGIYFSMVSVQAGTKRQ
ABCB1, sequence (P08183 whole entry): as above

Row | Compound | half-life at 3000 µM [1] [h] | Stability (Plasma) | IC50 [2] [nM] | inhibition at 10 min (ABCB1) [%] | Emax at 2 h (ABCG2 [3]) [%] | IC50 [4] [nM] | inhibition (INH) [2] | inhibition (INH) [5] | selectivity ratio at 2 h (ABCG2 [6])
1 | COCCOCCOCCOc1cc2c(cc1OC)CCN(CCc1ccc(NC(=O)c3ccc(C(=O)OC)c(NC(=O)c4ccc5ccccc5n4)c3)cc1)C2 | 0.167 | Unstable |  |  |  |  |  |  | 
2 | COCCOCCOCCOc1cc2c(cc1OC)CCN(CCc1ccc(-c3ccc(C(=O)OC)c(NC(=O)c4ccc5ccccc5n4)c3)cc1)C2 | 24 |  | 760 | 50 | 98 | 5420 |  |  | 
3 | COCCOCCOCCOc1cc2c(cc1OCCOCCOCCOC)CN(CCc1ccc(-c3ccc(C(=O)OC)c(NC(=O)c4ccc5ccccc5n4)c3)cc1)CC2 | 24 |  | 544 | 50 | 112 | 5990 | Dose-dependent effect |  | 
4 | COC(=O)c1ccc(-c2ccc(CN3CCc4cc(OC)c(OC)cc4C3)cc2)cc1NC(=O)c1ccc2ccccc2n1 | 24 |  | 943 |  | 87 |  |  | Not Active | 
5 | COC(=O)c1ccc(-c2ccc(CN3CCc4cc(OC)c(OC)cc4C3)cc2)cc1NC(=O)c1ccc2ncccc2c1 | 24 |  | 1540 |  | 92 | 10900 |  |  | 
6 | COCCOCCOCCOc1cc2c(cc1OC)CN(Cc1ccc(-c3ccc(C(=O)OC)c(NC(=O)c4ccc5ccccc5n4)c3)cc1)CC2 | 24 |  | 1030 |  | 114 |  |  | Not Active | 
7 | COCCOCCOCCOc1cc2c(cc1OC)CN(Cc1ccc(-c3ccc(C(=O)OC)c(NC(=O)c4ccc5ncccc5c4)c3)cc1)CC2 | 24 |  | 237 |  | 67 | 18000 |  |  | 
8 | COCCOCCOCCOc1cc2c(cc1OC)CCN(Cc1ccc(-c3ccc(C(=O)OC)c(NC(=O)c4ccc5ccccc5n4)c3)cc1)C2 | 24 |  | 591 | 20 | 109 | 1230 | Dose-dependent effect |  | 
9 | COCCOCCOCCOc1cc2c(cc1OCCOCCOCCOC)CN(Cc1ccc(-c3ccc(C(=O)OC)c(NC(=O)c4ccc5ccccc5n4)c3)cc1)CC2 | 24 |  | 839 |  | 103 |  |  | Not Active | 
10 | COC(=O)c1ccc(-c2ccc(CCN3CCc4ccccc4C3)cc2)cc1NC(=O)c1ccc2ccccc2n1 | 24 |  | 1100 |  | 90 |  |  | Not Active | 
11 | COC(=O)c1ccc(-c2ccc(CCN3CCc4cc(OC)c(OC)cc4C3)cc2)cc1NC(=O)c1ccc2ccccc2n1 | 24 |  | 3210 |  | 126 |  |  | Not Active | 
12 | COC(=O)c1ccc(-c2ccc(CN3CCc4ccccc4C3)cc2)cc1NC(=O)c1ccc2ccccc2n1 | 24 |  | 1460 |  | 85 |  |  | Not Active | 
13 | COC(=O)c1ccc(-c2ccc(CN3CCc4ccccc4C3)cc2)cc1NC(=O)c1ccc2ncccc2c1 | 24 |  | 641 |  | 94 | 4490 |  |  | 
14 | COc1cc2c(cc1OC)CN(CCc1ccc(NC(=O)c3cc(OC)c(OC)cc3NC(=O)c3cnc4ccccc4c3)cc1)CC2 |  |  |  |  | 69 |  | Dose-dependent effect |  | 4
15 | COc1cc2c(cc1OC)CN(CCc1ccc(NC(=O)c3cccc4c(=O)c5cccc(OC)c5[nH]c34)cc1)CC2 |  |  |  |  | 63 |  |  |  | 
16 | COc1ccc2c3c([nH]c2c1)[C@H](CC(C)C)N1C(=O)[C@H](CCC(=O)OC(C)(C)C)NC(=O)[C@@H]1C3 |  |  |  |  |  |  |  | Not Active | 
17 | COC(=O)c1ccc(C(=O)Nc2ccc(CCN3CCc4cc(OC)c(OC)cc4C3)cc2)cc1NC(=O)c1ccc2ccccc2n1 | 0.167 | Unstable | 65 |  | 63 |  | Dose-dependent effect |  | 
18 | COc1ccc2c3c([nH]c2c1)[C@H](C=C(C)C)N1C(=O)[C@@H]2CCCN2C(=O)[C@@H]1C3 [FUMITREMORGIN] |  |  | 731 |  | 100 |  |  |  | 
